CHO parental Ca: counter-screen for OX1R antagonists: effect in parental CHO cells; parental CHO-K1, ATP-induced calcium, Fluo-8 fluorescence; inhibition, % at 5.6 µM; hit rate 0.63% among 330,000;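 active = inhibition above that plate's mean sample inhibition plus 3 SD, cut at about 26% in these data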;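 also: 0% = ATP-challenged DMSO wells and 100% = DMSO wells without ATP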
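Test system: untransfected parental CHO cell line; also added: ATP stimulus; dosing: 5.6 µM, single dose; signal: calcium-sensitive Fluo-8 fluorescence; measure: percent inhibition of ATP-evoked calcium rise, normalized to controls; benchmarks: low control ATP plus DMSO, high control DMSO only; replication: one well per compound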
MPTP block: inhibitors of mitochondrial permeability transition pore. inhibition, % at 10 µM. hit rate 1.4% among 360,000. AID 602449. isolated mouse mitochondria, Ca2+ swelling absorbance, 30 min;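 active = inhibition of 50% or more, scaled per plate between neutral and stimulator controls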;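 also: 0% = DMSO wells given calcium and 100% = 1 mM EGTA wells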
OX1R antag-1: human HCRTR1 antagonism. AID 434989. inhibition, % at 5 µM. O43613. CHO/OX1R cells, Fluo-8 calcium fluorescence, orexin A. hit rate 0.43% among 330,000;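 active = inhibition above its plate's threshold, mean inhibition of all tested compounds on the plate plus 3 SD, cut at about 37% in these data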;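 also: 0% = orexin A challenge wells and 100% = SB-334867-A antagonist wells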
GPR7 antag: antagonists of human GPR7 (neuropeptides B/W receptor 1) | P48145 | GPR7-expressing cells, fluorescence antagonist assay | inhibition, % at 4.4 µM | hit rate 1.1% among 290,000; in the data active = inhibition above about 16%, passing the limit was not always enough;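 also: cells stimulated with the agonist NPW; 0% = agonist with vehicle and 100% = vehicle without agonist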
Target sequence (P48145 whole entry, looked up): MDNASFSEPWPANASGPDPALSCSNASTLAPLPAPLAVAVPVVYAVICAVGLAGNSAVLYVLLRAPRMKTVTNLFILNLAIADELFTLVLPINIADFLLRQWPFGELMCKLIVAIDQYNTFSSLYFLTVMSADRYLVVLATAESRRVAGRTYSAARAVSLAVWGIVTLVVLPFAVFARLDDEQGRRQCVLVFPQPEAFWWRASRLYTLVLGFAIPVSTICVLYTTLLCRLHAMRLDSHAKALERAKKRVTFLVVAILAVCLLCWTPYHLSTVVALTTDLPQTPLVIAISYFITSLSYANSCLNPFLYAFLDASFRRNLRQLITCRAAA
OX1R antag-2: antagonists of human orexin 1 receptor (OX1R); AID 485270; hit rate 1.8% among 330,000; OX1R-expressing cells, FRET antagonist read-out; O43613; inhibition, % at 6.6 µM; in the data active = inhibition mostly above about 38%, no sharp cut-off; inactive = mostly below about 40%;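 also: 0% = agonist challenge alone and 100% = reference antagonist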
OX1R Ca confirm: confirmation of human orexin 1 receptor antagonists; shares compounds with OX1R antag-1; CHO/OX1R cells, orexin A calcium Fluo-8 fluorescence; inhibition, % at 5 µM; hit rate 38% among 1,100; in the data active = inhibition above about 29%;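 also: 0% = agonist challenge alone and 100% = reference antagonist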
CHO Ca counter: signal in parental CHO cells, OX1R antagonist counter-screen; shares compounds with OX1R antag-1; hit rate 9.3% among 1,100; inhibition, % at 5.6 µM; parental CHO-K1, ATP-induced calcium, Fluo-8 fluorescence;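 active = inhibition above a per-plate limit, the mean inhibition of that plate's test compounds plus 3 SD, cut at about 25% in these data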;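 also: 0% = ATP challenge with DMSO and 100% = DMSO without ATP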
OX1R HTRF conf: confirmation of human orexin 1 receptor antagonists, HTRF format; shares compounds with OX1R antag-2; OX1R-expressing cells, HTRF antagonist assay; inhibition, % at 6.6 µM; hit rate 49% among 1,800; AID 492964; in the data active = inhibition above about 55%;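 also: CHO cells expressing OX1R stimulated with orexin A at about EC80; 0% = agonist challenge alone and 100% = reference antagonist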
CHO-K1 HTRF cnt: counter-screen: parental CHO-K1 HTRF response. shares compounds with OX1R antag-2. parental CHO-K1 cells, HTRF counterscreen. inhibition, % at 6.6 µM. hit rate 48% among 1,800; in the data active = inhibition above about 17%;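 also: 0% = agonist challenge with vehicle and 100% = vehicle alone without agonist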
Rh123 counter: mitochondrial membrane potential, counter-screen; shares compounds with MPTP block; isolated mitochondria, Rhodamine 123 fluorescence; inhibition, % at 10 µM; hit rate 78% among 5,000; AID 624504; in the data active = inhibition above about 22%;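 also: 0% = DMSO vehicle and 100% = positive control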
Active calls of the source: *. Compounds with a hit are over-represented: about 3.8% of the library has one in this group of screens.

For CC(C)CC(C(=O)Nc1oc(-c2ccccc2)c(-c2ccccc2)c1C#N)N1C(=O)c2ccccc2C1=O (configuration not stated) the results were CHO parental Ca -5.9, MPTP block 74.4*, OX1R antag-1 -22.0, GPR7 antag -12.0, OX1R antag-2 32.0 and Rh123 counter 68.9*.
`COc1ccc(N2CCN(CCNC(=O)Nc3ccc(C)c(Cl)c3)CC2)cc1` gave CHO parental Ca -2.0, MPTP block -0.6, OX1R antag-1 -18.9, GPR7 antag 11.3 and OX1R antag-2 -4.0.
CC(=O)c1ccc(OCc2cc(C(=O)N(C)CCOc3ccc(C)cc3)no2)cc1 was read as CHO parental Ca -0.8, MPTP block 17.8, OX1R antag-1 26.9, GPR7 antag 2.8, OX1R antag-2 11.2, OX1R Ca confirm 0.1 and CHO Ca counter -2.5.
CCOC(=O)c1ccc(NC(=O)c2cccc(S(=O)(=O)N3c4ccccc4CC3C)c2)s1 (configuration not stated) was read as CHO parental Ca 6.3, MPTP block 73.5*, OX1R antag-1 34.4, GPR7 antag 2.6, OX1R antag-2 50.9, OX1R Ca confirm 26.5, CHO Ca counter 25.2* and Rh123 counter 73.2*.
For O=C(Nc1cccc(Cl)c1)c1ccc(F)c(S(=O)(=O)NCc2cccs2)c1 the results were CHO parental Ca -17.1, MPTP block 77.2*, OX1R antag-1 63.5*, GPR7 antag 7.7, OX1R antag-2 84.6*, OX1R Ca confirm 30.7*, CHO Ca counter -4.7, OX1R HTRF conf 77.8*, CHO-K1 HTRF cnt 1.4 and Rh123 counter 84.3*.
Screening CCCc1ccc(C2C3=C(CC(C)(C)CC3=O)NC3=C2C(=O)c2ccccc23)cc1 (configuration not stated) returned CHO parental Ca -10.1, MPTP block 80.7*, OX1R antag-1 66.4*, GPR7 antag 7.2, OX1R antag-2 29.0, OX1R Ca confirm 24.6, CHO Ca counter -4.0 and Rh123 counter 52.4*.
C=CCOn1c(=O)c(-c2ccccc2)[n+]([O-])c2ccccc21 was read as CHO parental Ca -14.4, MPTP block 1.2, OX1R antag-1 -28.5, GPR7 antag 1.5, OX1R antag-2 122.4*, OX1R HTRF conf 35.4 and CHO-K1 HTRF cnt 46.7*.
`CCCCc1cc(=O)oc2cc(O)cc(O)c12` gave CHO parental Ca -15.9, MPTP block -0.9, OX1R antag-1 -9.2, GPR7 antag -25.0 and OX1R antag-2 20.6.
Screening COc1cc(SC#N)ccc1N=Cc1c(C)[nH]n(-c2ccc(Cl)cc2)c1=O returned CHO parental Ca 17.8, MPTP block 3.6, OX1R antag-1 29.9, GPR7 antag -6.5 and OX1R antag-2 17.1.
For CC(C)C1Cc2[nH]c(=S)[nH]c(=O)c2C(c2ccc(Cl)cc2)O1 (configuration not stated) the results were MPTP block 0.0.
`O=C(Nc1cccc(Cl)c1)Nc1nc(-c2ccc(Cl)cc2)cs1` gave CHO parental Ca 18.8, MPTP block 92.2*, OX1R antag-1 28.7, GPR7 antag 5.5, OX1R antag-2 18.0, OX1R Ca confirm 1.6, CHO Ca counter 60.1* and Rh123 counter 93.6*.
COc1cccc(/C=C2/SC(=O)N(C)C2=O)c1OCc1ccc(C(=O)O)cc1 was read as CHO parental Ca -10.8, MPTP block -0.2, OX1R antag-1 -6.5, GPR7 antag -16.1, OX1R antag-2 102.0*, OX1R HTRF conf 32.4 and CHO-K1 HTRF cnt 35.3*.
`COc1cc2c(cc1OC)CN(C(=O)CCCN1C(=O)c3ccccc3C1=O)CC2` gave CHO parental Ca -6.2, MPTP block 0.6, OX1R antag-1 -9.2, GPR7 antag -16.8 and OX1R antag-2 18.6.
`Cc1csc2ncnc(N3CCN(C(=S)Nc4ccc(C(F)(F)F)cc4)CC3)c12` gave CHO parental Ca 0.2, MPTP block 91.3*, OX1R antag-1 49.2*, GPR7 antag -9.6, OX1R antag-2 44.7, OX1R Ca confirm 22.1, CHO Ca counter 44.7* and Rh123 counter 93.9*.
Screening FC(F)(F)c1nnc(Nc2ccc(Cl)cc2)s1 returned CHO parental Ca 16.7, MPTP block 79.2*, OX1R antag-1 42.4*, GPR7 antag 1.9, OX1R antag-2 9.1, OX1R Ca confirm -8.5, CHO Ca counter -3.4 and Rh123 counter 75.1*.
`CCN(CC)c1ccc2c(C)c(Cl)c(=O)oc2c1` gave CHO parental Ca -18.7, MPTP block -1.9, OX1R antag-1 -22.2, GPR7 antag -1.2 and OX1R antag-2 16.3.
For CCCCCCCCNc1ncnc2ccccc12 the results were CHO parental Ca -2.8, MPTP block 102.9*, OX1R antag-1 89.9*, GPR7 antag 8.4, OX1R antag-2 35.9, OX1R Ca confirm 15.7, CHO Ca counter 84.7* and Rh123 counter 87.4*.
Screening Cc1ccc(OC(F)F)c(NC(=O)Nc2cccc(C(F)(F)F)c2)c1 returned CHO parental Ca 0.7, MPTP block 96.0*, OX1R antag-1 36.0, GPR7 antag -7.9, OX1R antag-2 45.7*, OX1R Ca confirm -14.2, CHO Ca counter 14.6, OX1R HTRF conf 22.6, CHO-K1 HTRF cnt 0.6 and Rh123 counter 73.3*.
CCOC(=O)C1(Cc2cccc(OC)c2)CCCN(C(=O)CCN2CCCO2)C1 (configuration not stated) was read as CHO parental Ca -11.1, MPTP block 0.9, OX1R antag-1 -20.7, GPR7 antag -15.5 and OX1R antag-2 15.2.
Screening c1ccc(CCCN2CCN(c3ccccn3)CC2)cc1 returned MPTP block 3.9 and GPR7 antag -7.5.
COc1cccc(C(=O)N=c2sc3cc(S(C)(=O)=O)ccc3n2C)c1 was read as CHO parental Ca 5.8, MPTP block -0.9, OX1R antag-1 30.3, GPR7 antag -5.3, OX1R antag-2 56.5, OX1R Ca confirm 20.3 and CHO Ca counter 6.3.
`COC(=O)c1cccc(NC(=S)NCc2ccc(Cl)cc2)c1` gave CHO parental Ca 11.1, MPTP block 94.0*, OX1R antag-1 31.0, GPR7 antag 4.7, OX1R antag-2 9.0, OX1R Ca confirm 27.0, CHO Ca counter 5.5 and Rh123 counter 106.7*.
`CC(=O)Nc1ccc(-c2nnc(SCC(=O)Nc3ccc4c(c3)oc3ccccc34)n2C)cc1` gave CHO parental Ca 12.0, MPTP block 1.9, OX1R antag-1 25.4, GPR7 antag 13.5, OX1R antag-2 13.1, OX1R Ca confirm -0.8 and CHO Ca counter -2.3.
Screening O=C(CNc1cccc(S(=O)(=O)N2CCCC2)c1)Nc1ccc(C(F)(F)F)cc1 returned CHO parental Ca 20.1, MPTP block 51.8*, OX1R antag-1 25.0, OX1R antag-2 20.2, OX1R Ca confirm 3.7, CHO Ca counter 12.3 and Rh123 counter 85.2*.

Bioassay records (PubChem)
